# Results pooled from the literature.
# Protocols differ between the studies behind these lines.
# Cell line: HeLa
# Observed: cell growth or viability
Compound,test,conditions,CC50
CCOP(=O)(OCC)[C@@H]1C[C@@H](n2cc(Cn3cnc4c(N)ncnc43)nn2)ON1C (racemic),,72 h,> 250 µM
COCCN1CCN(c2nc(SCCc3ccccc3)c(C#N)c3c2COC(C)(C)C3)CC1,,,< 50 µM
Cc1nc2ccc(Cl)cn2c1C(=O)N1CCN(Cc2cn(-c3ccccc3Cl)nn2)CC1,resazurin,,> 100 µM
COC(=O)c1ccnc(C(=O)OC)c1,,,> 1000 µM
CSSc1ccccc1C(=O)O,MTT,48 h,409 µM
Cc1nc2ccc(Cl)cn2c1C(=O)N1CCN(Cc2cn(-c3ccc(Br)cc3)nn2)CC1,resazurin,,> 100 µM
CCOP(=O)(OCC)[C@@H]1C[C@H](n2cc(Cn3cc(C)c(=O)[nH]c3=O)nn2)ON1C (racemic),,72 h,> 250 µM
O=C(O)c1ccc(O)c2ncccc12,,,> 1000 µM
Cc1nc2ccc(Cl)cn2c1C(=O)N1CCN(Cc2cn(-c3ccc(F)c(Cl)c3)nn2)CC1,resazurin,,> 100 µM
CCOP(=O)(OCC)[C@@H]1C[C@@H](n2cc(-c3nccn3C)nn2)ON1C,,72 h,> 250 µM
CN1CC[C@H](c2c(O)cc(O)c3c(=O)cc(-c4ccccc4Cl)oc23)[C@H](O)C1,MTT,72 h,0.12 µM
Cc1nc2ccc(Cl)cn2c1C(=O)N1CCN(Cc2cn(-c3ccccc3F)nn2)CC1,resazurin,,> 100 µM
CCOP(=O)(OCC)[C@@H]1C[C@@H](n2cc(C(=O)OC)nn2)ON1C (relative stereo),,72 h,> 250 µM
COC(=O)[C@@H]1Cc2c([nH]c3ccccc23)[C@@H](c2ccc3c(c2)OCO3)N1,MTT,48 h,10 µg/mL
Cc1ccn2c(C(=O)N3CCN(Cc4cn(-c5ccc(Br)cc5)nn4)CC3)c(C)nc2c1,resazurin,,> 100 µM
O=[N+]([O-])c1ccc(-c2nc3cccc(O)c3[nH]2)o1,resazurin,72 h,20 µM
